TDP2 inh: human TDP2 enzyme inhibitors, primary screen, biochemical, epi absorbance, recombinant enzyme; Tyrosyl-DNA phosphodiesterase 2 (Homo sapiens), O95551; T5PNP hydrolysis, p-nitrophenol absorbance 415 nm; inhibition, % at 12.8 µM; 0.34% of 370,000 active; AID 720702, 2013;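 active = inhibition above the mean of all tested compounds plus 3 SD, set per campaign, cut at about 25% in these data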;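 note: 0% = DMSO with enzyme and 100% = buffer with substrate but no TDP2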
Target sequence (O95551 whole entry, looked up): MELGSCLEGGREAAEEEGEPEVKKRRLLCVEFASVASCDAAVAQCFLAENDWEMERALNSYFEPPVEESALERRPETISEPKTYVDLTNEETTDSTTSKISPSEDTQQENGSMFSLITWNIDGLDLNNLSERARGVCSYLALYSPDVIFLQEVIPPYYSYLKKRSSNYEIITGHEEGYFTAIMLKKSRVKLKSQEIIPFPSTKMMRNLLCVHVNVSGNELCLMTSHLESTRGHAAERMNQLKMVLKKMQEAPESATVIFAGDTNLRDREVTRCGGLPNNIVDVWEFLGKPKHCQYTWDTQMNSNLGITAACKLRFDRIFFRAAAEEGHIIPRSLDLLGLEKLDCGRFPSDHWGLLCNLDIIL
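Assay system: Recombinant human TDP2 | Quantity: 120 nM TDP2 per well | Incubation: 2 h at 37 °C | Signal: Epi absorbance | Evaluation: Percent inhibition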
ARFGAP1 inh: inhibitors of rat ARFGAP1 GAP activity, primary screen, biochemical, fluorescence polarization, GDP tracer. ADP-ribosylation factor GTPase-activating protein 1 (Rattus norvegicus), Q62848. Arfgap1-stimulated ARF1 GTP hydrolysis, GDP FP detection. 0.26% of 360,000 active. inhibition, % at 16.5 µM;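 active = inhibition above a per-plate limit, mean inhibition of low control wells plus 3 SD, cut at about 25% in these data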;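 note: 0% = DMSO wells with enzyme and 100% = wells lacking Arfgap1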
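material = rat Arfgap1 catalytic domain, aa 1-136 | also added = human ARF1(Δ1-17)-GTP substrate | compound dosing = one concentration, 16.5 µM, DMSO 1.26% | times = GTP hydrolysis reaction 2 h at 25 °C | measured by = FP, GDP Alexa 633 tracer displaced from anti-GDP antibody, 620/688 nm | evaluation = percent inhibition of Arfgap1-stimulated GTP hydrolysis | replication = single well per compound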
ASAP1 inh: inhibitors of human ASAP1 ArfGAP activity, primary screen, biochemical, fluorescence polarization; ASAP1-stimulated ARF1 GTP hydrolysis, GDP FP detection; inhibition, % at 16.5 µM; Arf-GAP with SH3 domain, ANK repeat and PH domain-containing protein 1 (Homo sapiens), …; 0.19% of 360,000 active; in the data active = inhibition above about 25%;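 note: 0% = vehicle with enzyme and substrate and 100% = no enzyme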
LEDGF integ inh: blockers of LEDGF/p75-dependent integrase strand transfer – biochemical, TR-FRET, high throughput, primary screen; AID 743269, 2014; TR-FRET IN-LEDGF/p75 DNA integration, Eu/Cy5; HIV-1 integrase (with human LEDGF/p75); inhibition, % at 3.7 µM; 0.64% of 370,000 active;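 active = inhibition above the screen-wide mean plus 3 SD, cut at about 13% in these data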;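 note: signal is the Cy5 over europium emission ratio at 671 and 618 nm; 0% = plate median of compound wells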
CASP6 VEID inh: human caspase-6 inhibitors, primary screen, biochemical, VEID-R110 fluorescence, single point, set 2; P55212; purified caspase-6, Z-VEID-R110 cleavage fluorescence; inhibition, % at 12.5 µM; 0.53% of 350,000 active; AID 686996, 2013;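 active = mean inhibition across replicates at least about 35%, with every replicate also reaching that limit, limit read from the data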;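 note: 0% = median of neutral control wells and 100% = no fluorescence left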
Target sequence (P55212 24-179 limits assumed): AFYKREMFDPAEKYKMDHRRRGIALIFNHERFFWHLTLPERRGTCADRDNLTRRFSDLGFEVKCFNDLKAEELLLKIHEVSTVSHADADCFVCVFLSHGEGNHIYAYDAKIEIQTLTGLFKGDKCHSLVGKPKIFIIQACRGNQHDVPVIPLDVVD
Target sequence (P55212 194-293 limits assumed): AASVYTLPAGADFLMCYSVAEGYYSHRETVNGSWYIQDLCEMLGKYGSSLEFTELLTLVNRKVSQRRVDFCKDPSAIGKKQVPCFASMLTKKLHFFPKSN
IN multimer act: HIV-1 IN multimer formation enhancers, counter-screen for LEDGF/p75 integration inhibitor project, biochemical, TR-FRET; shares compounds with LEDGF integ inh; TR-FRET HIV-1 integrase multimerization; activation, % at 7.7 µM; 17% of 2,000 active; in the data active = activation above about 8.9%
TR-FRET interf: TR-FRET optical interference artefacts, confirmation, artefact control for LEDGF/p75-dependent integration inhibitor project, biochemical, HIV-1 IN multimerization. shares compounds with LEDGF integ inh. TR-FRET optical interference counterscreen. inhibition, % at 7.7 µM. 2,000 tested, under 10 active. AID 1053135, 2014;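 active = inhibition above the mean over all tested compounds plus 3 SD, which no compound reached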;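 note: 0% = integrase with antibodies and DMSO and 100% = antibodies without integrase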
LEDGF integ conf: inhibitors of HIV-1 IN-LEDGF/p75 DNA integration, confirmation, biochemical, TR-FRET | inhibition, % at 3.7 µM | 36% of 2,000 active | TR-FRET LEDGF/p75-dependent HIV-1 integration | shares compounds with LEDGF integ inh; in the data active = inhibition above about 14%
Numbers without * were called inactive; x = not tested or not shown. Hits are enriched below; roughly 1.3% of the tested compounds scored in any of these assays.

SMILES	TDP2 inh	ARFGAP1 inh	ASAP1 inh	LEDGF integ inh	CASP6 VEID inh	IN multimer act	TR-FRET interf	LEDGF integ conf
CCOC(=O)c1sc2nc(N3CCOCC3)c3c(c2c1N)CCC3	-5	10	3	-2	x	x	x	x
C=CCn1c(N2CCCCCC2)nc2c1c(=O)[nH]c(=O)n2C	6	12	5	0	x	x	x	x
Cc1nnc(SCCC(=O)Nc2ccc(Cl)cc2)o1	2	2	9	-5	1	x	x	x
C[C@@H](O)C#Cc1ccc([C@H]2[C@@H](CO)N3CCCCN(C(=O)c4ccc5c(c4)OCO5)C[C@H]23)cc1	x	x	x	x	-7	x	x	x
CCSc1oc(-c2ccco2)nc1S(=O)(=O)c1ccc(C)cc1	15	10	0	0	-1	x	x	x
C=Cc1ccc(N=Cc2c(O)ccc3ccccc23)cc1	-19	0	-1	8	2	x	x	x
CCCNC(=O)Nc1ccc2c(c1)C(=O)N(C)C[C@H](OC)[C@H](C)CN(C(=O)C1CCOCC1)[C@H](C)CO2	x	x	x	x	0	x	x	x
Oc1c(Br)cc(Br)c2cccnc12	7	1	-8	0	11	x	x	x
O=Cc1cc(N=Nc2ccccc2Cl)ccc1O	6	-19	-23	17*	-8	-3	13	49*
Cc1ccccc1-n1ncc2c1CC(C)(C)CC2NC(=O)c1cn[nH]c1C (stereo unspecified)	-10	-4	-3	5	-1	x	x	x
COCC(=O)N1C[C@H]2[C@@H](c3ccccc31)[C@H](CO)N2Cc1ccccc1Cl	x	x	x	x	0	x	x	x
CCOC(=O)Nc1ccc(C(N)=O)cc1	-2	23	-10	-2	x	x	x	x
O=c1cc(Br)c(O)c(Br)cc1Br	12	-11	9	46*	91*	5	-24	21*
Cc1cn([C@H]2C[C@H](O)[C@@H](CCC(=O)NCc3cccc4ccccc34)O2)c(=O)[nH]c1=O	-1	-9	-9	15*	-3	0	0	0
Cc1noc(/C=C/N(C)C)c1S(=O)(=O)N1CCCC(C(=O)Nc2ccc3c(c2)OCO3)C1 (stereo unspecified)	-10	3	-5	15*	-3	-1	6	-4
O=C1CC(Nc2ccc(N3CCOCC3)cc2)C(=O)N1c1ccccc1F (stereo unspecified)	10	10	1	15*	25	1	-7	0
COc1ccc(-c2csc(C(C)(O)c3cccc(OC)c3)n2)cc1 (stereo unspecified)	-8	11	2	22*	1	0	0	-5
O=c1/c(=C/c2ccco2)sc2n1CN(c1ccccc1)CN=2	-1	6	-1	17*	x	2	-8	4
Cn1c(N)c(C(=O)COC(=O)CCCc2nc3ccccc3s2)c(=O)n(C)c1=O	-20	6	12	-2	2	x	x	x
N#Cc1c(N)[nH]c(C(=O)c2ccccc2)c1-c1ccccc1Br	5	2	0	32*	11	0	2	-3
NC(=O)C1CCN(C(=O)C2CC(=O)N(c3ccc4c(c3)OCCO4)C2)CC1 (stereo unspecified)	1	2	4	2	-2	x	x	x
Cc1nc(Cl)c(C(=O)NCc2ccccc2)c(C)c1[N+](=O)[O-]	-12	-5	-8	20*	-4	0	1	0
Cn1cccc1CC(=O)NN=C/C=C\c1ccco1	-8	x	x	81*	x	11*	-54	31*
CCCN(CCC)CCNC(=O)CCC(=O)Nc1ccc2nc(N3CCOCC3)cc(C)c2c1	-21	3	12	-2	9	x	x	x
Cc1nn(Cc2ccc(Cl)cc2Cl)c(C)c1NC(=O)c1ccc(COc2cc(Cl)ccc2Cl)o1	-12	-4	5	24*	x	0	0	-7
SMILES	TDP2 inh	ARFGAP1 inh	ASAP1 inh	LEDGF integ inh	CASP6 VEID inh	IN multimer act	TR-FRET interf	LEDGF integ conf
COc1ccc(CN(C)C(=O)c2cccc(S(=O)(=O)N3CCN(c4ccccc4)CC3)c2)c(OC)c1OC	-6	-13	14	-2	3	x	x	x
O=C(O)C1Sc2[nH]c(=O)sc2C2c3cc(Cl)ccc3OC(=O)C12 (stereo unspecified)	9	-1	-3	-4	x	x	x	x
CCN(CC)c1ccc(C=Nc2ccc(N(C)C)cc2)c(O)c1	19	-102	-58	34*	x	13*	-45	4
Cc1ccc(N2C(=O)c3ccccc3C2C(=O)c2cc(C)ccc2O)cc1 (stereo unspecified)	-12	-2	7	-5	3	x	x	x
CC(=O)Nc1ccc(S(=O)(=O)Nc2nc3ccccc3nc2Nc2ccc(C(=O)O)c(O)c2)cc1	4	-12	0	26*	73*	23*	-117	29*
CC(=O)c1cccc(Nc2cc(C)nc3c(C)cccc23)c1	10	6	-2	-2	-5	x	x	x
O=c1c2cc(O)c(O)cc2oc2cc(O)c(C3OC(CO)C(O)C(O)C3O)c(O)c12 (stereo unspecified)	-3	5	-6	82*	-3	70*	-351	86*
COC(=O)\C(C(C)=O)=C(/C=C/C=C/C=C/N(C)C)N(C)C	6	7	-8	56*	x	8	-43	59*
O=C(NCCN1CCCC1)C1CC(=O)N(C2CCCCC2)C1 (stereo unspecified)	4	0	-13	26*	x	-1	3	-4
C=CCn1c(SCc2cc(=O)n3ccsc3n2)nnc1C1CCCCC1	-4	-6	-7	15*	x	6	-29	2
COC(=O)C1=C(C)N(Cc2ccc(C(F)(F)F)cc2)C(=NCc2ccccc2)NC1c1cccc(F)c1 (stereo unspecified)	-9	2	-8	-2	19	x	x	x
CCOC(=O)C1=C(N)n2c(s/c(=C/c3ccco3)c2=O)=C(C(=O)OC)C1c1ccco1 (stereo unspecified)	8	2	-2	48*	x	0	-1	3

Bioassay records (PubChem BioAssay)
